Hits are enriched below; roughly 2.4% of the tested compounds scored in any of these assays.
NPY-Y1 antag – blocks the human neuropeptide Y Y1 receptor | P25929 | HEK293-CNG Y1 cells, membrane potential fluorescence; NPY at EC95, then isoproterenol | inhibition, % at 3.6 µM | 1% of 200,000 active;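 active means inhibition above the campaign mean inhibition of all tested compounds plus 3 SD, cut at about 20% in these data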;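 further: 0% = DMSO wells given NPY plus isoproterenol and 100% = isoproterenol alone without NPY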
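Test system: HEK293 cells co-expressing NPY Y1 receptor and cyclic-nucleotide gated channel; Also added: NPY (25 nM), isoproterenol (1 µM), Ro 20-1724 (25 µM); Compound dosing: one concentration, 3.6 µM, in 0.4% DMSO; Timing: dye 3 h, compound 60 min room temperature, stimulation 45 min; Technique: Membrane-potential fluorescent dye readout.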
NPY2 pot ag – human NPY-Y2 potentiation or agonism, primary screen | P49146 | cells expressing NPY-Y2, potentiator/agonist read-out | activation, % at 3.6 µM | 0.45% of 220,000 active | AID 1359; in the data active means activation above about 27%;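 further: cells stimulated with NPY near EC25 plus isoproterenol at EC100; 0% = vehicle plus submaximal agonist and 100% = vehicle plus saturating agonist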
NPY-Y1 PAM-ag – potentiates or activates human NPY-Y1 receptor | activation, % at 3.6 µM | NPY-Y1 expressing cells, potentiator/agonist activation | 0.37% of 220,000 active | P25929; in the data active means activation above about 33%, passing the limit was not always enough;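 further: cells stimulated with NPY at EC10 then isoproterenol at EC100; 0% = low agonist plus stimulus and 100% = saturating agonist plus stimulus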
NPY-Y2 antag – NPY-Y2 (human) receptor antagonism. AID 793. 0.99% of 140,000 active. P49146. inhibition, % at 2.7 µM. NPY-Y2 expressing cells, antagonist mode; in the data active means inhibition above about 17%;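 further: 0% = vehicle with agonist challenge and 100% = reference antagonist with challenge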
S1P4 antag – antagonists of human S1P4 receptor. S1P4-expressing cells, antagonist mode, reporter read-out. O95977. 0.26% of 220,000 active. inhibition, % at 4.98 µM. AID 1510; in the data active means inhibition above about 29%;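 further: 0% = wells stimulated with agonist and 100% = vehicle wells without agonist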
Target sequence (O95977 whole entry, looked up): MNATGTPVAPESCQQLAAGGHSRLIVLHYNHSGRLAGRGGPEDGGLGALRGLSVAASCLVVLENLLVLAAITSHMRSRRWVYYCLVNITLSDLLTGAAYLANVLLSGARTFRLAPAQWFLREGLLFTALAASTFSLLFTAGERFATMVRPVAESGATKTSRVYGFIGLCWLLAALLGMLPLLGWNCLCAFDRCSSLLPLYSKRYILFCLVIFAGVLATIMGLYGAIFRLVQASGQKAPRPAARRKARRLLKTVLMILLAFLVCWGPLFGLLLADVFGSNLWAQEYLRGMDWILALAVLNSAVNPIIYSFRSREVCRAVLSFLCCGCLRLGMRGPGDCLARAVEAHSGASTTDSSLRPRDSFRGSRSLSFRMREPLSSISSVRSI
S1P4 agonist – agonists of human S1P4 receptor. S1P4-expressing cell line, agonist reporter assay. activation, % at 4.98 µM. 0.35% of 220,000 active. AID 1509; in the data active means activation above about 11%;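 further: 0% = DMSO vehicle and 100% = reference agonist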
S1P4 antag cf – human S1P4 antagonism, confirmation | shares compounds with S1P4 antag | 71% of 520 active | AID 1524 | S1P4-expressing cell line, antagonist mode, reporter read-out | inhibition, % at 4.98 µM; in the data active means inhibition above about 30%
S1P1 antag – counter-screen for S1P4 antagonists: antagonists of human S1P1. shares compounds with S1P4 antag. cell-based S1P1 antagonist counterscreen, inhibition. inhibition, % at 4.98 µM. 37% of 520 active. AID 1564; in the data active means inhibition above about 40%;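 further: receptor stimulated with S1P near its EC80; 0% = agonist stimulated wells and 100% = vehicle only wells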
* marks the source's active call; other numbers are inactive results; x = not tested or not shown.

SMILES	NPY-Y1 antag	NPY2 pot ag	NPY-Y1 PAM-ag	NPY-Y2 antag	S1P4 antag	S1P4 agonist	S1P4 antag cf	S1P1 antag
Cc1ccc(C2=Nc3ccccc3SC(c3cccc([N+](=O)[O-])c3)C2)cc1 (configuration not stated)	x	-2	-25	x	45*	1	12	6
Oc1[nH]c2ccc(Br)cc2c1N=NC(=S)N1CCOCC1	x	4	8	x	33*	-1	102*	58*
CCOc1ccc(C(=O)C(CCC(CN(C)C)C(=O)c2ccc(OCC)cc2)CN(C)C)cc1 (configuration not stated)	3	-20	-30	8	43*	-3	110*	52*
COc1ccccc1N1CCc2c(C)nc3c(OC)cccc3c21	3	-8	-5	8	-7	-3	x	x
Cc1ccc(N(C(=O)c2nsc(Cl)c2Cl)C(C(=O)NC2CCCC2)c2ccc(O)cc2)cc1C (configuration not stated)	0	-7	-14	4	-2	2	x	x
CCOC(=O)c1c(NC(=O)CSc2nnnn2-c2ccc(OC)cc2)sc(C)c1C	11	-2	-12	2	-14	-1	x	x
O=c1c(Cl)c(Cl)cnn1Cc1nnc(-c2ccc(Cl)cc2)o1	2	1	11	x	37*	-2	68*	21
CC(C)(C)NC(=O)C(c1ccc(O)cc1)N(Cc1ccco1)C(=O)Cn1nnc(-c2cccs2)n1 (configuration not stated)	4	-5	-16	6	-22	4	x	x
COc1cc(NC(=O)Cn2ncc(Cl)c(Cl)c2=O)c(C)cc1[N+](=O)[O-]	-5	-4	21	x	93*	10	119*	40*
CCCc1ccc(C(=O)NNC(=O)c2ccc(Br)cc2)cc1	1	-6	2	4	-15	0	x	x
Cc1c(Cl)c(C(=O)NNC(=S)Nc2ccc(F)cc2)nn1C	6	-13	-18	x	10	1	x	x
CCn1c(CSc2nnc(-c3ccc4c(c3)OCO4)o2)nc2cc(S(=O)(=O)N(C)C)ccc21	2	8	4	6	-16	0	x	x
O=c1[nH]sc2ccccc12	4	8	-6	x	32*	3	91*	5
COc1ccccc1-n1c(SCC(=O)c2ccc(O)cc2O)nc2cc([N+](=O)[O-])ccc21	-4	5	9	0	-3	0	x	x
CCC(C)(C)n1nnnc1C(c1ccc(C)cc1)N1CCN(Cc2cccnc2)CC1 (configuration not stated)	9	-5	6	0	5	-2	x	x
COc1ccc([N+](=O)[O-])c(S(=O)(=O)c2ccc(Cl)cc2)n1	x	-1	8	x	93*	-1	117*	104*
Cc1[nH]n2c(=O)cc(C(C)(C)C)nc2c1-c1ccccc1	5	-14	5	7	34*	1	1	12
CCCCNC(=O)C1CCN(S(=O)(=O)N2CCOCC2)CC1	1	-16	3	x	9	-2	x	x
Cc1ccc(NN2C(=O)C=C(c3ccccc3)C2=O)cc1	6	9	5	x	37*	0	57*	36
COc1ccc(C[C@H]2CN3C(=NC[C@@H]3C(C)C)N2CCNC(=O)c2ccc(C)c(Br)c2)cc1	11	-39	-19	x	34*	-1	41*	34
CC(C)Oc1ccc(C(CC(=O)O)NC(=O)C(Sc2ccccc2)c2ccccc2)cc1 (configuration not stated)	3	-4	-1	x	-17	2	x	x
c1ccc(CN2CCN(c3nc(N4CCOCC4)c4ccccc4n3)CC2)cc1	6	-12	-30	5	36*	0	8	34
COc1ccc(OC)c(-c2csc(NC(=O)c3ccc4c(c3)OCO4)n2)c1	6	4	-7	x	-12	3	x	x
COc1cccc(NC(=S)N2CCC(N(C)CC3CCCO3)CC2)c1 (configuration not stated)	-3	14	-1	3	-15	0	x	x
CC(=O)N1CCc2c(sc(NC(=O)c3ccc([N+](=O)[O-])o3)c2C#N)C1	-3	8	-1	x	33*	0	82*	34
SMILES	NPY-Y1 antag	NPY2 pot ag	NPY-Y1 PAM-ag	NPY-Y2 antag	S1P4 antag	S1P4 agonist	S1P4 antag cf	S1P1 antag
CC(=O)Nc1cccc(C(=O)/C=C/c2ccc(F)cc2)c1	-9	-7	6	x	46*	-1	72*	23
Oc1c(C(c2ccccc2Cl)N2CCCC2)ccc2cccnc12 (configuration not stated)	-4	3	4	x	30*	-1	112*	92*
CC(=O)Nc1ccc(Sc2ncccc2C(=O)Nc2ccc(F)cc2)cn1	3	8	0	5	-8	0	x	x
O=C1CCC(C(=O)N(Cc2cccs2)C2(C(=O)NC3CCCCC3)CCCCC2)N1 (configuration not stated)	17	-17	-3	x	-5	0	x	x
CC(/C=N/n1c(-c2ccc(Cl)cc2)n[nH]c1=S)=C\c1ccco1	4	-1	-10	5	-2	0	x	x
Cc1ccccc1C1=Nn2c(nnc2-c2ccco2)SC1	x	-9	5	x	-22	0	x	x
CC1(C)CC(c2nc(-c3ccc([N+](=O)[O-])cc3)cs2)CCO1 (configuration not stated)	0	8	5	x	6	0	x	x
Cc1ccc(-c2csc(NC(=O)C3CCN(S(=O)(=O)c4cccs4)CC3)n2)cc1	19	28	19	3	59*	-1	5	14
COc1c(C)cc(C(=O)C2CCCN(C(=O)/C=C/c3ccccn3)C2)cc1C (configuration not stated)	4	-15	-24	x	-2	-1	x	x
Cc1cc2c(c(N3CCOCC3)n1)C(=O)OC2	1	-13	-1	3	35*	0	-3	-1
O=C(CCC(=O)N1CCN(c2ccccn2)CC1)Nc1nnc(C(F)(F)F)s1	x	0	3	x	-17	-1	x	x
CN(C)CCNC(=O)COc1ccc(Cl)cc1Cl	-8	-11	-17	5	-6	1	x	x
COc1ccc(C(=O)NC(=S)NCc2ccco2)cc1	x	-22	15	x	-8	-1	x	x
COC(=O)N/N=C\C=C\c1ccc2c(c1)OCO2	0	-3	17	7	55*	-1	-19	-14
Cc1cc(C)n(-c2cccc(C(=O)O)c2)n1	2	-10	-6	x	-27	2	x	x
COc1ccc(CN(C(=O)/C=C/c2ccco2)C2CCS(=O)(=O)C2)cc1 (configuration not stated)	x	-8	16	x	-20	2	x	x
Cc1cccc(Nc2c3c(nc4ccccc24)CCC3)c1	x	-28	-29	x	-2	2	x	x
O=C(c1ccccc1)C(CCC(CN1CCOCC1)C(=O)c1ccccc1)CN1CCOCC1 (configuration not stated)	-8	2	5	4	22	-3	x	x
CN(C)CC(CCC(CN(C)C)C(=O)c1ccccc1)C(=O)c1ccccc1 (configuration not stated)	x	-38	-1	x	41*	0	110*	39

Screening data (PubChem BioAssay)
